Assay outcomes: PubChem BioAssay, Johns Hopkins Ion Channel Center
A selection: hits, their analogues and other compounds. The true share with any hit is near 3.5%.
MrgX1 ag – activates human MrgX1 receptor signaling; Q96LB2; MrgX1-HEK293 cells, Fluo-4 calcium fluorescence, agonist mode; hits give high values; B-score at 10 µM; 0.44% of 310,000 active; AID 588627;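 active = calcium response B-score plate-corrected fluorescence ratio at least 3 library SD, with starting fluorescence B-score inside 5 SD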
Target sequence (Q96LB2 whole entry, looked up): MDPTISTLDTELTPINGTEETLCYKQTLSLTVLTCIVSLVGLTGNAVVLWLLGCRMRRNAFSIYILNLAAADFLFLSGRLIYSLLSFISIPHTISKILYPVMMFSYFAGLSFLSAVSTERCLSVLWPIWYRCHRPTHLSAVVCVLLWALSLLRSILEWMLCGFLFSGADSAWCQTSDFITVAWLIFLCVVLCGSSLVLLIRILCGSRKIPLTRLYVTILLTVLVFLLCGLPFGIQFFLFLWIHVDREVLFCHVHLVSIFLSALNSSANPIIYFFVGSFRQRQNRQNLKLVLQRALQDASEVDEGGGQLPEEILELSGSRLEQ
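System: HEK293 cells stably expressing human MrgX1 receptor; Dosing: test compound in the initial addition of three; Schedule: overnight plating, then 30 min 37 °C plus 30 min room-temperature dye loading; Detection: kinetic calcium dye fluorescence, Fluo-4 NW; Controls: per-plate positive and negative controls for Z′ factor.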
MrgX1 antag – antagonists of human MrgX1 receptor | 1.3% of 310,000 active | MRGX1-HEK293 calcium flux, Fluo-4, BAM8-22 antagonism; hits give low values | B-score at 10 µM | AID 588676;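 active = calcium-response B-score plate-corrected more than 3 library SD below zero, starting fluorescence within 5 deviations, no agonist response on first addition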;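 also: peak minus trough fluorescence over baseline after final BAM8-22 challenge near maximal dose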
RGS4 pot – RGS4 potentiation or activation; HEK293 M3R/inducible RGS4, carbachol calcium flux Fluo4; hits give low values; B-score at 10 µM; 0.92% of 310,000 active; AID 463111;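 active = B-score of the integrated calcium signal more than 4 SD below the library mean, with starting fluorescence not abnormally high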;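 also: negative B-score means reduced calcium response which marks RGS4 activation or potentiation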
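System: HEK293 FlpIn-TREx cells, stable M3R, doxycycline-inducible RGS4. Timing: overnight RGS4 induction, 30 min dye load 37 °C, 20 min compound RT. Also added: carbachol, ECmax concentration. Measured by: Fluo4 fluorescence kinetic imaging of calcium. Evaluation: integrated calcium ratio converted to B score.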
RGS4 inh – inhibitors of human RGS4 | HEK293 M3R/RGS4 inducible, Fluo-4 calcium flux; hits give high values; triggered by carbachol at its EC20 | B-score at 10 µM | 0.45% of 310,000 active | AID 463165;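 active = B-score, a plate-corrected calcium signal, over three deviations above library mean, with baseline fluorescence within five deviations of library mean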;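 also: RGS4 expression induced by doxycycline in cells with stable M3 receptor; B-score is computed from the integrated fluorescence ratio over baseline after carbachol; higher B-score means a larger calcium signal and so more RGS4 inhibition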
Target sequence (P49798 whole entry, looked up): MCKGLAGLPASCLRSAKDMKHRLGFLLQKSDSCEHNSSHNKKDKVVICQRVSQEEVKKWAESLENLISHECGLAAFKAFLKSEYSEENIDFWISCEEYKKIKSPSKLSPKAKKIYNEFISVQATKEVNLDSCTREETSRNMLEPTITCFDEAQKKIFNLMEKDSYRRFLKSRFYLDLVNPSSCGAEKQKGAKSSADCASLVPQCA
MrgX1 PAM – human MrgX1 positive allosteric modulation, primary screen. 0.63% of 310,000 active. Q96LB2. MrgX1-HEK293, Fluo-4 calcium flux, FDSS; hits give high values. B-score at 10 µM;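 active = plate-corrected calcium response at least 3 library SD above typical, normal starting fluorescence, not activating the receptor alone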;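 also: compound read alongside a low EC10 to EC30 dose of BAM8-22 agonist; peak minus trough fluorescence over baseline measured at the second addition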
MrgX1 PAM conf – human MrgX1 positive allosteric modulation, re-confirmation. shares compounds with MrgX1 PAM. MrgX1-HEK293, Fluo-4 calcium fluorescence, FDSS. activation (ratio percentage), % at 10 µM. 13% of 1,200 active. AID 602413;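 active = ratio at least 3 SD above the weak peptide control, stable starting fluorescence, no direct agonism earlier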;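 also: compound followed by low BAM8-22 agonist challenge near EC20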
HEK293 Ca flux – counter-screen for MrgX1 antagonists: effect in parental HEK293 cells | shares compounds with MrgX1 antag | Fluo-4 calcium fluorescence, FDSS | fluorescence ratio F(max-min)/F0 at 10 µM | 2% of 4,000 active | AID 624111;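 active = duplicate-averaged calcium fluorescence ratio at least three times the standard deviation of buffer wells, a nonspecific response in parental cells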
HEK293 Ca counter – MrgX1 allosteric activator counter-screen hit in parental HEK293 cells. fluorescence ratio F(max-min)/F0 at 10 µM. parental HEK293 calcium flux, Fluo-4 fluorescence ratio; hits give high values. shares compounds with MrgX1 antag. 0.4% of 4,000 active;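 active = calcium fluorescence ratio, averaged over duplicates, at least 3 SD of the buffer-well ratio, meaning a nonspecific response in receptor-free cells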;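 also: untransfected parental HEK293 lacking MrgX1 used as counterscreen for MrgX1 allosteric activators; fluorescence change taken during the second addition on a kinetic imager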
HEK293 Ca cntr2 – counter-screen for MrgX1 activators: effect in parental HEK293 cells; shares compounds with MrgX1 antag; Fluo-4 calcium fluorescence (FDSS); hits give high values; fluorescence ratio F(max-min)/F0 at 10 µM; 8.7% of 4,000 active; AID 624115;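 active = calcium fluorescence ratio at least three times the spread of buffer wells, meaning a non-specific response in parental cells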
A number is an active result; 0 = inactive; - = no result given.

SMILES	MrgX1 ag	MrgX1 antag	RGS4 pot	RGS4 inh	MrgX1 PAM	MrgX1 PAM conf	HEK293 Ca flux	HEK293 Ca counter	HEK293 Ca cntr2
COc1ccc(OC)c(Nc2nc(N)nc(CSc3nnc(N)s3)n2)c1	0	0	0	0	0	-	-	-	-
COC(=O)c1ccc(NS(=O)(=O)c2ccc(Cl)cc2)o1	0	0	0	0	22	12%	0	0	0
COc1ccc(C2=CC(c3c(C)nn(-c4ccccc4)c3Cl)n3nnnc3N2)cc1OC (centres undefined)	0	0	-	-	6.98	0	0	0	0
Cn1c(SCc2ccccc2)nc(N)c(N=O)c1=O	0	0	0	0	0	-	-	-	-
COC(=O)c1ccc(CSc2nc3ccccc3c(=O)n2Cc2ccco2)o1	0	0	0	0	0	-	-	-	-
CC1(C)CC(=O)c2sc(NS(=O)(=O)c3ccc(Br)cc3)nc2C1	0	0	0	0	13	0	0	0	0
COCc1cc(SC2CCCCC2)nc(C)n1	0	0	0	0	14.7	0	0	0	0
COc1ccc(N=C2SCC(=O)N2Cc2ccccc2)cc1	0	0	0	0	10.7	0	0	0	0
CCN(CC)S(=O)(=O)c1cccc(NC(=O)C2SC(=Nc3ccc(C)cc3C)C(C(=O)NC(C)COC)=C2N)c1 (centres undefined)	0	0	0	0	0	-	-	-	-
COc1ccc2c(C)cc(SCC(=O)N(C)C3CCS(=O)(=O)C3)nc2c1 (centres undefined)	0	0	0	0	10.3	0	0	0	0
CC(O)c1nc2ccccc2n1C(C)c1ccccc1 (centres undefined)	0	0	0	0	0	-	-	-	-
CC1CCCC(C)N1C(=O)CSc1nnc(NC(=O)c2cccs2)s1 (centres undefined)	0	0	0	0	14	0	0	0	0
CN(CCc1ccccc1)C(=O)c1cc(COc2ccc(F)cc2Cl)on1	0	0	0	0	0	-	-	-	-
O=C(CCN1CCc2ccccc2C1)Nc1ccc(F)c(F)c1	0	0	0	0	25.3	0	0	0	0
Cc1ccc(OCC(=O)Nc2ccc(N3CCN(C(=O)c4ccco4)CC3)cc2)cc1C	0	0	0	0	10.2	0	0	0	0
CCC(CC)C(=O)Nc1nnc(S(=O)(=O)N2CCCC2)s1	0	0	0	0	0	-	-	-	-
O=C(NCCc1cn2ccccc2n1)c1cc(COc2ccc3ncccc3c2)on1	0	0	0	0	8.93	5.7%	0	0	0
COc1ccc(S(=O)(=O)N(CC(=O)NC2CC3CCC2C3)c2ccccc2OC)cc1 (centres undefined)	0	0	0	0	8.3	0	0	0	0
COc1ccc(-c2nnc(NC(=O)c3cc(C)on3)s2)cc1	0	0	0	0	8.23	0	0	0	0
CCCn1c(=O)c(C(=O)NCCCc2ccccc2)c(O)c2ccccc21	0	0	0	0	6.76	0	0	0	0
Cc1ccc(-n2nc(-c3ccco3)cc2C(=O)O)cc1	0	0	0	0	25	5.6%	0	0	0
COC(=O)c1nnn(-c2nonc2N)c1CN1CCCC1	0	0	0	0	0	-	-	-	-
Cc1ccc(S(=O)(=O)N2CCOCC2)cc1C(=O)c1nccn1C	0	0	0	0	0	-	-	-	-
Cc1ccc(C)c(S(=O)(=O)N2CCN(C(=O)c3cncc(Br)c3)CC2)c1	0	0	0	0	0	-	-	-	-
Nc1nnc(-c2ccc(Cl)c([N+](=O)[O-])c2)s1	0	0	0	0	0	-	-	-	-
CCCN1C2CCCC1CC(NC(=O)Nc1cccc(C(C)=O)c1)C2 (centres undefined)	0	0	0	0	0	-	-	-	-
Cc1ccc(NC(=O)c2ccc(NS(=O)(=O)c3c(C)noc3C)cc2)cc1C	0	0	0	0	13	2.3%	0	0	0
COc1cc(C(O)CO)ccc1O (centres undefined)	0	0	-	-	0	-	-	-	-
COc1ccc(-c2csc(NC(=O)CSc3n[nH]c(N)n3)n2)cc1	0	0	0	0	0	-	-	-	-
